# Source: ChEMBL document CHEMBL1131235, “(R)-(+)-2-[[[3-(Morpholinomethyl)-2H-chromen-8-yl]oxy]methyl] morpholine methanesulfonate: a new selective rat 5-hydroxytryptamine1B receptor antagonist” (J Med Chem, 1998)
# Values joined by “and” are separate entries in the source; they are usually repeats but may differ in a detail not shown here. Identical values can stand only once.
# Assays:
# [1] = biological target: 5-hydroxytryptamine receptor 6 (Rattus norvegicus, UniProt P31388); assay: Binding affinity against 5-hydroxytryptamine 6 receptor from CHO cell membranes using [3H]5-HT as the radioligand.
# Sequence of 5-hydroxytryptamine receptor 6 (P31388 whole entry): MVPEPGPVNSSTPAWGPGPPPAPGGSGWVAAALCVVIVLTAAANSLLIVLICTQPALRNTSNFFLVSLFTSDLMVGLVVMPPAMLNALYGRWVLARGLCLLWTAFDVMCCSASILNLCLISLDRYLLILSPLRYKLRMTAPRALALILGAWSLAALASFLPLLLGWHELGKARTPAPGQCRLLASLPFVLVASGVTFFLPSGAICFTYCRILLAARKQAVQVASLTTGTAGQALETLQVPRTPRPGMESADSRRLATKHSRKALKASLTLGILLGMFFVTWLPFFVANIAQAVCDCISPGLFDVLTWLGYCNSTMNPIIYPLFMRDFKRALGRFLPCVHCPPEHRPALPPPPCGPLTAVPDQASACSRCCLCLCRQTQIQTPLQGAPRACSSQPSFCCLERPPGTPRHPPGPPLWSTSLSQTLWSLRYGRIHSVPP
# In short: (§1)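 Binding by the Johansson et al. method. 5-HT2A used [3H]ketanserin and 5-HT2C used [3H]mesulergine, both on rat cortex. 5-HT6 and 5-HT7 used [3H]-5-HT on CHO cell membranes expressing the rat receptors.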
# Rattus norvegicus [2] = species on record: Rattus norvegicus; assay: Percent control of the stimulation ratio S2 (second stimulation)/S1(first stimulation) at a concentration of 1000 nM. (p<0.05); assay type: functional
# Rattus norvegicus [3] = species on record: Rattus norvegicus; assay: Effect on 5-HTP turnover in Striatum of rat brain, expressed as percent of control; assay type: functional
# In short: (§2)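 Rats received compound 20 mg/kg sc or saline 30 min before NSD 1015 (3-hydroxybenzylhydrazine dihydrochloride), 100 mg/kg sc. They were killed 30 min later. Hypothalamus, hippocampus, frontal cortex and striatum were dissected, frozen on dry ice and stored at -70 °C. 5-HTP, 5-HT and 5-HIAA were measured by HPLC and expressed as % of saline control.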
# [4] = Antagonism of the induced potentiation of K+ stimulated [3H]5-HT release from brain slices with 5-HT (1000 nM) at a concentration of 1000nM, expressed as percent of control; assay type: functional, Rattus norvegicus; set-up: scale not given: the % may be the effect or the level left
# In short: (§3)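 Superfused rat occipital cortex slices (0.3 × 0.3 mm) preloaded with [3H]-5-HT; Krebs-Henseleit pH 7.4 with 2.5 μM citalopram, 0.4 mL/min. Two 4-min 25 mM KCl pulses (62 and 98 min). Compound and 5-HT were given in the same solution. Fractions and slices were counted by scintillation. S2/S1 is expressed as % of control.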
# [5] = biological target: Muscarinic acetylcholine receptor M3 (Rattus norvegicus, UniProt P08483); assay: Binding affinity against Muscarinic acetylcholine receptor using [3H]QNB as the radioligand.
# Sequence of Muscarinic acetylcholine receptor M3 (P08483 whole entry): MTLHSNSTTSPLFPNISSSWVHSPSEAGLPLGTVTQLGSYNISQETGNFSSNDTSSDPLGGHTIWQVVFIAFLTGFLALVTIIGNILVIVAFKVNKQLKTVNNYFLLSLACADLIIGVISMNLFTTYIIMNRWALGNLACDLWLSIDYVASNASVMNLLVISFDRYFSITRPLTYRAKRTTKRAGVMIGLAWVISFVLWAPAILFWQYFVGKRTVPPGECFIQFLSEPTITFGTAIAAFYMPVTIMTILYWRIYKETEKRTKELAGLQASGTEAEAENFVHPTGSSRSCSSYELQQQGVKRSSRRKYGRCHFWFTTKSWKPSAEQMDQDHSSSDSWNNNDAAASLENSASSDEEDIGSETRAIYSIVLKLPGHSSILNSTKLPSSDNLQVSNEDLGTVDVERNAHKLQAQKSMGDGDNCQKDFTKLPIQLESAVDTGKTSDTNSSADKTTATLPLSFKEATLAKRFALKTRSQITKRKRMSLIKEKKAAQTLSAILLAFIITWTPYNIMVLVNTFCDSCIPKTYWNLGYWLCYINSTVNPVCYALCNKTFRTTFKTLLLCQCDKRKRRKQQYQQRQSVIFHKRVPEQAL
# Rattus norvegicus [6] = species on record: Rattus norvegicus; assay: Effect on 5-HIAA/5-HT turnover in Striatum of rat brain, expressed as percent of control; assay type: functional; in short: as §2
# [7] = Antagonism of the induced potentiation of K+ stimulated [3H]5-HT release from brain slices with 5-HT (1000 nM) at a concentration of 1000 nM.; assay type: functional, Rattus norvegicus
# In short: (§4)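 Rat occipital cortex slices (0.3 × 0.3 mm) were preloaded with [3H]-5-HT and superfused at 0.4 mL/min with oxygenated Krebs-Henseleit buffer, pH 7.4, containing 2.5 μM citalopram. After a 50 min wash, 4-min fractions were collected. 25 mM KCl was applied for 4 min at 62 min and again at 98 min. Test compound and 5-HT were given together in the same solution for 72 min. Fraction and slice radioactivity were counted by liquid scintillation. S2/S1 was expressed as % of control; Dunnett's t-test after ANOVA.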
# [8] = Antagonism of the induced potentiation of K+ stimulated [3H]-5-HT release from brain slices with 5-HT (100 nM) at a concentration of 1000 nM, expressed as percent of control; assay type: functional, Rattus norvegicus; set-up: scale not given: the % may be the effect or the level left; in short: as §3
# [9] = Antagonism of the induced potentiation of K+ stimulated [3H]5-HT release from brain slices with 5-HT (100 nM) at a concentration of 1000 nM.; assay type: functional, Rattus norvegicus; in short: as §4
# Rattus norvegicus [10] = species on record: Rattus norvegicus; assay: Effect on 5-HIAA/5-HT turnover in Hippocampus of rat brain, expressed as percent of control; assay type: functional; in short: as §2
# Rattus norvegicus [11] = species on record: Rattus norvegicus; assay: Effect on 5-HTP turnover in hypothalamus of rat brain, expressed as percent of control; assay type: functional; in short: as §2
# [12] = biological target: 5-hydroxytryptamine receptor 7 (Rattus norvegicus, UniProt P32305); assay: Binding affinity against 5-hydroxytryptamine 7 receptor using from CHO cell membranes [3H]5-HT as the radioligand.; in short: as §1
# Sequence of 5-hydroxytryptamine receptor 7 (P32305 whole entry): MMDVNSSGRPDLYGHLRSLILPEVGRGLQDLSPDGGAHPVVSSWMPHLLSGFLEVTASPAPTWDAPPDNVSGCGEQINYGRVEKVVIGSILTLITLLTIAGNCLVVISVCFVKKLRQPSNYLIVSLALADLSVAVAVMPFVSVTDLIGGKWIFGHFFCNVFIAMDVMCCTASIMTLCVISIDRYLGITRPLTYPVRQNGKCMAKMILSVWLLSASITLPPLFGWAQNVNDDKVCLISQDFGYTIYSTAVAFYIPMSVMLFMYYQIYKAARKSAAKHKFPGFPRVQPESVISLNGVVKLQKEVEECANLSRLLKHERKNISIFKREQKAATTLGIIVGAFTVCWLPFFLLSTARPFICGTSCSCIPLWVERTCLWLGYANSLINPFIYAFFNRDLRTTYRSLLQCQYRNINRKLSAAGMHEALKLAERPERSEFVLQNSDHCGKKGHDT
# [13] = Effect on 5-HTP turnover in Frontal cortex of rat brain, expressed as percent of control; assay type: functional; in short: as §2
# [14] = Potentiation of K+ stimulated release of [3H]5-HT from brain slices at a concentration of 0 nM. (activity expressed as ratio of S2 (second stimulation)/S1(first stimulation)); assay type: functional, Rattus norvegicus
# [15] = Potentiation of K+ stimulated release of [3H]-5-HT from brain slices at a concentration of 10 nM. (activity expressed as ratio of S2 (second stimulation)/S1(first stimulation)); assay type: functional, Rattus norvegicus
# In short: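 Rat occipital cortex slices (0.3 × 0.3 mm) preloaded with [3H]-5-HT, superfused at 0.4 mL/min with oxygenated Krebs-Henseleit pH 7.4 containing 2.5 μM citalopram. Two 4-min 25 mM KCl pulses at 62 and 98 min, compound present for 72 min spanning S2. Fractional release counted by liquid scintillation. S2/S1 ratio reported, also as % of control; n=3–8.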
# Rattus norvegicus [16] = species on record: Rattus norvegicus; assay: Effect on 5-HTP turnover in Hippocampus of rat brain, expressed as percent of control; assay type: functional; in short: as §2
# Rattus norvegicus [17] = species on record: Rattus norvegicus; assay: Effect on 5-HIAA/5-HT turnover in Hyphalamus of rat brain, expressed as percent of control; assay type: functional; in short: as §2
# [18] = Effect on 5-HIAA/5-HT turnover in Frontal cortex of rat brain, expressed as percent of control; assay type: functional; in short: as §2
# Rattus norvegicus [19] = species on record: Rattus norvegicus; assay: Percent control of the stimulation ratio S2 (second stimulation)/S1(first stimulation) at a concentration of 10 nM. (P>0.05); assay type: functional
structure (smiles),measurement,setting,value
C1=C(CN2CCOCC2)COc2c1cccc2OC[C@H]1CNCCO1.CS(=O)(=O)O,Ki,[1],> 3 µM
same,Control,Rattus norvegicus [2],153%
same,Activity,Rattus norvegicus [3],142%
same,Activity,[4],149% and 107%
same,Ki,[5],> 1 µM
same,Activity,Rattus norvegicus [6],145%
same,Ratio of stimulation,[7],1.12 and 0.8
same,Activity,[8],149% and 161%
same,Ratio of stimulation,[9],1.28 and 1.39
same,Activity,Rattus norvegicus [10],142%
same,Activity,Rattus norvegicus [11],140%
same,Ki,[12],> 3 µM
same,Activity,[13],142%
same,Potentiation,[14],0.99
same,Potentiation,[15],1.11
same,Activity,Rattus norvegicus [16],148%
same,Activity,Rattus norvegicus [17],166%
same,Activity,[18],161%
same,Control,Rattus norvegicus [19],115%
